How the values were obtained:
Brain [1] = experiment: Ratio of drug uptake in ddY mouse brain at 1 uCi/100 uL, iv after 2 mins to drug uptake in ddY mouse brain at 1 uCi/100 uL, iv after 60 mins; assay type: ADME, organism-based; settings: in vivo
How it was run: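 Normal female ddY mice (5 weeks) received the radiotracer iv, and brain uptake (% ID/g, n = 4) was measured by gamma counting at 2 and 60 min. The index is brain uptake at 2 min divided by brain uptake at 60 min.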

[2] = Partition coefficient, log D of the compound; assay type: physicochemical; settings: octanol/water
How it was run: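 Radiotracer partitioned between n-octanol and PBS: vortexed 3 min at room temperature, centrifuged 5 min at 3000 rpm. Weighed samples of the octanol (100 μL) and buffer (500 μL) layers were counted. log D is the log of the ratio of counts per gram, octanol versus PBS.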

Blood [3] = experiment: Biodistribution in ddY mouse blood at 1 uCi/100 uL, iv after 2 mins by gamma counting; assay type: ADME, organism-based; settings: in vivo
How it was run: (§1)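 Normal female ddY mice (5 weeks, about 20 g; n = 4 per group) received radiotracer iv. Organs were removed and weighed at 2–120 min and counted in a γ-counter. Percent dose per gram of wet tissue was calculated against diluted aliquots of the injected material and reported as mean ± SD.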

Brain [4] = experiment: Biodistribution in ddY mouse brain at 1 uCi/100 uL, iv after 2 mins by gamma counting; assay type: ADME, organism-based; settings: in vivo; how it was run: as §1
Heart [5] = experiment: Biodistribution in ddY mouse heart at 1 uCi/100 uL, iv after 2 mins by gamma counting; assay type: ADME, organism-based; settings: in vivo; how it was run: as §1
Liver [6] = experiment: Biodistribution in ddY mouse liver at 1 uCi/100 uL, iv after 2 mins by gamma counting; assay type: ADME, organism-based; settings: in vivo
Spleen [7] = experiment: Biodistribution in ddY mouse spleen at 1 uCi/100 uL, iv after 2 mins by gamma counting; assay type: ADME, organism-based; settings: in vivo
Lung [8] = experiment: Biodistribution in ddY mouse lung at 1 uCi/100 uL, iv after 2 mins by gamma counting; assay type: ADME, organism-based; settings: in vivo
Kidney [9] = experiment: Biodistribution in ddY mouse kidney at 1 uCi/100 uL, iv after 2 mins by gamma counting; assay type: ADME, organism-based; settings: in vivo; how it was run: as §1
Stomach [10] = experiment: Biodistribution in ddY mouse stomach at 1 uCi/100 uL, iv after 2 mins by gamma counting; assay type: ADME, organism-based; settings: in vivo
Intestine [11] = experiment: Biodistribution in ddY mouse intestine at 1 uCi/100 uL, iv after 2 mins by gamma counting; assay type: ADME, organism-based; settings: in vivo; how it was run: as §1
Thyroid gland [12] = experiment: Biodistribution in ddY mouse thyroid at 1 uCi/100 uL, iv after 2 mins by gamma counting; assay type: ADME, organism-based; settings: in vivo
Blood [13] = experiment: Biodistribution in ddY mouse blood at 1 uCi/100 uL, iv after 15 mins by gamma counting; assay type: ADME, organism-based; settings: in vivo, 0.25 h; how it was run: as §1
Brain [14] = experiment: Biodistribution in ddY mouse brain at 1 uCi/100 uL, iv after 15 mins by gamma counting; assay type: ADME, organism-based; settings: in vivo, 0.25 h; how it was run: as §1
Heart [15] = experiment: Biodistribution in ddY mouse heart at 1 uCi/100 uL, iv after 15 mins by gamma counting; assay type: ADME, organism-based; settings: in vivo, 0.25 h; how it was run: as §1
Liver [16] = experiment: Biodistribution in ddY mouse liver at 1 uCi/100 uL, iv after 15 mins by gamma counting; assay type: ADME, organism-based; settings: in vivo, 0.25 h
Spleen [17] = experiment: Biodistribution in ddY mouse spleen at 1 uCi/100 uL, iv after 15 mins by gamma counting; assay type: ADME, organism-based; settings: in vivo, 0.25 h
Lung [18] = experiment: Biodistribution in ddY mouse lung at 1 uCi/100 uL, iv after 15 mins by gamma counting; assay type: ADME, organism-based; settings: in vivo, 0.25 h
Kidney [19] = experiment: Biodistribution in ddY mouse kidney at 1 uCi/100 uL, iv after 15 mins by gamma counting; assay type: ADME, organism-based; settings: in vivo, 0.25 h; how it was run: as §1
Stomach [20] = experiment: Biodistribution in ddY mouse stomach at 1 uCi/100 uL, iv after 15 mins by gamma counting; assay type: ADME, organism-based; settings: in vivo, 0.25 h
Intestine [21] = experiment: Biodistribution in ddY mouse intestine at 1 uCi/100 uL, iv after 15 mins by gamma counting; assay type: ADME, organism-based; settings: in vivo, 0.25 h; how it was run: as §1
Thyroid gland [22] = experiment: Biodistribution in ddY mouse thyroid at 1 uCi/100 uL, iv after 15 mins by gamma counting; assay type: ADME, organism-based; settings: in vivo, 0.25 h
Blood [23] = experiment: Biodistribution in ddY mouse blood at 1 uCi/100 uL, iv after 30 mins by gamma counting; assay type: ADME, organism-based; settings: in vivo, 0.5 h; how it was run: as §1
Brain [24] = experiment: Biodistribution in ddY mouse brain at 1 uCi/100 uL, iv after 30 mins by gamma counting; assay type: ADME, organism-based; settings: in vivo, 0.5 h; how it was run: as §1
Heart [25] = experiment: Biodistribution in ddY mouse heart at 1 uCi/100 uL, iv after 30 mins by gamma counting; assay type: ADME, organism-based; settings: in vivo, 0.5 h; how it was run: as §1
Liver [26] = experiment: Biodistribution in ddY mouse liver at 1 uCi/100 uL, iv after 30 mins by gamma counting; assay type: ADME, organism-based; settings: in vivo, 0.5 h
Spleen [27] = experiment: Biodistribution in ddY mouse spleen at 1 uCi/100 uL, iv after 30 mins by gamma counting; assay type: ADME, organism-based; settings: in vivo, 0.5 h
Lung [28] = experiment: Biodistribution in ddY mouse lung at 1 uCi/100 uL, iv after 30 mins by gamma counting; assay type: ADME, organism-based; settings: in vivo, 0.5 h
Kidney [29] = experiment: Biodistribution in ddY mouse kidney at 1 uCi/100 uL, iv after 30 mins by gamma counting; assay type: ADME, organism-based; settings: in vivo, 0.5 h
Stomach [30] = experiment: Biodistribution in ddY mouse stomach at 1 uCi/100 uL, iv after 30 mins by gamma counting; assay type: ADME, organism-based; settings: in vivo, 0.5 h
Intestine [31] = experiment: Biodistribution in ddY mouse intestine at 1 uCi/100 uL, iv after 30 mins by gamma counting; assay type: ADME, organism-based; settings: in vivo, 0.5 h; how it was run: as §1
Thyroid gland [32] = experiment: Biodistribution in ddY mouse thyroid at 1 uCi/100 uL, iv after 30 mins by gamma counting; assay type: ADME, organism-based; settings: in vivo, 0.5 h
Blood [33] = experiment: Biodistribution in ddY mouse blood at 1 uCi/100 uL, iv after 60 mins by gamma counting; assay type: ADME, organism-based; settings: in vivo, 1 h; how it was run: as §1
Brain [34] = experiment: Biodistribution in ddY mouse brain at 1 uCi/100 uL, iv after 60 mins by gamma counting; assay type: ADME, organism-based; settings: in vivo, 1 h; how it was run: as §1
Heart [35] = experiment: Biodistribution in ddY mouse heart at 1 uCi/100 uL, iv after 60 mins by gamma counting; assay type: ADME, organism-based; settings: in vivo, 1 h; how it was run: as §1
Liver [36] = experiment: Biodistribution in ddY mouse liver at 1 uCi/100 uL, iv after 60 mins by gamma counting; assay type: ADME, organism-based; settings: in vivo, 1 h
Spleen [37] = experiment: Biodistribution in ddY mouse spleen at 1 uCi/100 uL, iv after 60 mins by gamma counting; assay type: ADME, organism-based; settings: in vivo, 1 h
Lung [38] = experiment: Biodistribution in ddY mouse lung at 1 uCi/100 uL, iv after 60 mins by gamma counting; assay type: ADME, organism-based; settings: in vivo, 1 h
Kidney [39] = experiment: Biodistribution in ddY mouse kidney at 1 uCi/100 uL, iv after 60 mins by gamma counting; assay type: ADME, organism-based; settings: in vivo, 1 h
Stomach [40] = experiment: Biodistribution in ddY mouse stomach at 1 uCi/100 uL, iv after 60 mins by gamma counting; assay type: ADME, organism-based; settings: in vivo, 1 h
Intestine [41] = experiment: Biodistribution in ddY mouse intestine at 1 uCi/100 uL, iv after 60 mins by gamma counting; assay type: ADME, organism-based; settings: in vivo, 1 h; how it was run: as §1
Thyroid gland [42] = experiment: Biodistribution in ddY mouse thyroid at 1 uCi/100 uL, iv after 60 mins by gamma counting; assay type: ADME, organism-based; settings: in vivo, 1 h
Blood [43] = experiment: Biodistribution in ddY mouse blood at 1 uCi/100 uL, iv after 120 mins by gamma counting; assay type: ADME, organism-based; settings: in vivo, 2 h; how it was run: as §1
Brain [44] = experiment: Biodistribution in ddY mouse brain at 1 uCi/100 uL, iv after 120 mins by gamma counting; assay type: ADME, organism-based; settings: in vivo, 2 h; how it was run: as §1
Heart [45] = experiment: Biodistribution in ddY mouse heart at 1 uCi/100 uL, iv after 120 mins by gamma counting; assay type: ADME, organism-based; settings: in vivo, 2 h; how it was run: as §1
Liver [46] = experiment: Biodistribution in ddY mouse liver at 1 uCi/100 uL, iv after 120 mins by gamma counting; assay type: ADME, organism-based; settings: in vivo, 2 h
Spleen [47] = experiment: Biodistribution in ddY mouse spleen at 1 uCi/100 uL, iv after 120 mins by gamma counting; assay type: ADME, organism-based; settings: in vivo, 2 h
Lung [48] = experiment: Biodistribution in ddY mouse lung at 1 uCi/100 uL, iv after 120 mins by gamma counting; assay type: ADME, organism-based; settings: in vivo, 2 h
Kidney [49] = experiment: Biodistribution in ddY mouse kidney at 1 uCi/100 uL, iv after 120 mins by gamma counting; assay type: ADME, organism-based; settings: in vivo, 2 h; how it was run: as §1
Stomach [50] = experiment: Biodistribution in ddY mouse stomach at 1 uCi/100 uL, iv after 120 mins by gamma counting; assay type: ADME, organism-based; settings: in vivo, 2 h
Intestine [51] = experiment: Biodistribution in ddY mouse intestine at 1 uCi/100 uL, iv after 120 mins by gamma counting; assay type: ADME, organism-based; settings: in vivo, 2 h; how it was run: as §1
Thyroid gland [52] = experiment: Biodistribution in ddY mouse thyroid at 1 uCi/100 uL, iv after 120 mins by gamma counting; assay type: ADME, organism-based; settings: in vivo, 2 h

With `Nc1ccc(/C=C/C(=O)/C=C/c2ccc([125I])cc2)cc1` the Ratio (Brain [1]) was 8.44, the logD [2] was 3.26 and the Drug uptake (Blood [3]) was 3.89 % ID/g. For the same molecule, the Drug uptake (Brain [4]) was 4.56 % ID/g, the Drug uptake (Heart [5]) was 7.06 % ID/g and the Drug uptake (Liver [6]) was 16.98 % ID/g. The Drug uptake (Spleen [7]) was 2.8 % ID/g, the Drug uptake (Lung [8]) was 9.25 % ID/g and the Drug uptake (Kidney [9]) was 11.2 % ID/g. The Drug uptake (Stomach [10]) was 1.37 % ID/organ, the Drug uptake (Intestine [11]) was 2.27 % ID/g and the Drug uptake (Thyroid gland [12]) was 8.64 % ID/g. The Drug uptake (Blood [13]) was 4.93 % ID/g, the Drug uptake (Brain [14]) was 2.37 % ID/g and the Drug uptake (Heart [15]) was 3.45 % ID/g. It also gave a Drug uptake (Liver [16]) of 29.08 % ID/g, a Drug uptake (Spleen [17]) of 2.02 % ID/g and a Drug uptake (Lung [18]) of 6.06 % ID/g. For the same molecule, the Drug uptake (Kidney [19]) was 22.81 % ID/g, the Drug uptake (Stomach [20]) was 3.1 % ID/organ and the Drug uptake (Intestine [21]) was 6.9 % ID/g. The Drug uptake (Thyroid gland [22]) was 8.39 % ID/g, the Drug uptake (Blood [23]) was 4.12 % ID/g and the Drug uptake (Brain [24]) was 1.36 % ID/g. It also gave a Drug uptake (Heart [25]) of 2.01 % ID/g, a Drug uptake (Liver [26]) of 24.17 % ID/g and a Drug uptake (Spleen [27]) of 1.79 % ID/g. The Drug uptake (Lung [28]) was 4.81 % ID/g, the Drug uptake (Kidney [29]) was 16.31 % ID/g and the Drug uptake (Stomach [30]) was 3.12 % ID/organ. The Drug uptake (Intestine [31]) was 10.85 % ID/g, the Drug uptake (Thyroid gland [32]) was 11.49 % ID/g and the Drug uptake (Blood [33]) was 1.72 % ID/g. For the same molecule, the Drug uptake (Brain [34]) was 0.54 % ID/g, the Drug uptake (Heart [35]) was 0.83 % ID/g and the Drug uptake (Liver [36]) was 16.43 % ID/g. It also gave a Drug uptake (Spleen [37]) of 0.8 % ID/g, a Drug uptake (Lung [38]) of 2.43 % ID/g and a Drug uptake (Kidney [39]) of 9 % ID/g. The Drug uptake (Stomach [40]) was 2.12 % ID/organ, the Drug uptake (Intestine [41]) was 25.97 % ID/g and the Drug uptake (Thyroid gland [42]) was 14.14 % ID/g. The Drug uptake (Blood [43]) was 2.52 % ID/g, the Drug uptake (Brain [44]) was 0.4 % ID/g and the Drug uptake (Heart [45]) was 1.11 % ID/g. For the same molecule, the Drug uptake (Liver [46]) was 17.57 % ID/g, the Drug uptake (Spleen [47]) was 1.13 % ID/g and the Drug uptake (Lung [48]) was 2.82 % ID/g. For the same molecule, the Drug uptake (Kidney [49]) was 9.52 % ID/g, the Drug uptake (Stomach [50]) was 3.07 % ID/organ and the Drug uptake (Intestine [51]) was 25.7 % ID/g. It also gave a Drug uptake (Thyroid gland [52]) of 21.98 % ID/g.
